Test results from PubChem BioAssay AID2434 (Vanderbilt High Throughput Screening Facility, 2010).
The source made the active and inactive calls.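 How the source made its calls: active means an acetylcholine EC50 could be fitted from its dose curve with compound present at 10 µM; inactive means the rest.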

Target: Muscarinic acetylcholine receptor M1 (Rattus norvegicus) (UniProt P08482)
Assay: leftward shift of ACh curve by M1 PAMs, mechanism study, cell-based, ACh fold-shift, calcium, CHO-K1 (AID 2434)
Conditions: CHO-K1 rat M1, Fluo-4 calcium
How it was run: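 Also added: acetylcholine concentration-response curve, eight concentrations; material: rat M1-expressing CHO-K1 cells, Fluo-4 loaded; signal: Fluo-4 calcium signal; buffer or medium: HBSS assay buffer with HEPES and probenecid, pH 7.4; controls: vehicle acetylcholine curve and maximal acetylcholine response; schedule: dye loading 45–60 min at 37 °C, assay at 25 °C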

Sequence of Muscarinic acetylcholine receptor M1 (Rattus norvegicus) (P08482 whole entry, looked up): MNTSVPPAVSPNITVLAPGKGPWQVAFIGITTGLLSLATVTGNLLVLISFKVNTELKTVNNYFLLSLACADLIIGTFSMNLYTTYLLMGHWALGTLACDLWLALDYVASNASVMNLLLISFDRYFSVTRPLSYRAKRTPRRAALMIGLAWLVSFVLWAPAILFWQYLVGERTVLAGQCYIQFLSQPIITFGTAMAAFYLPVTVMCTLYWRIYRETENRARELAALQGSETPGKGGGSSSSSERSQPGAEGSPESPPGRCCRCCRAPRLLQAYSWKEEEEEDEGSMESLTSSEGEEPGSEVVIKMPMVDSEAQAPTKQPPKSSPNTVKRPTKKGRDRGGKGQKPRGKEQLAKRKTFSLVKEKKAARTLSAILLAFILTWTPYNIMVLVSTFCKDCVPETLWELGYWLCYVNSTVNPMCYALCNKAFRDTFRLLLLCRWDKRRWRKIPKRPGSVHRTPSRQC

| SMILES | outcome |
| --- | --- |
| Cn1cc(-c2ccc(CN3C(=O)C(=O)c4ccccc43)c(F)c2)cn1 | inactive |
| Cc1cc(NC(=O)CS(=O)(=O)c2cn(Cc3cccc(-c4cn[nH]c4)c3)c3cc(F)cc(F)c23)no1 | active |
| Cc1cc(NC(=O)CS(=O)(=O)c2cn(Cc3cc(Br)ccc3F)c3ccccc23)no1 | active |
| Cn1cc(-c2cc(F)c(CN3C(=O)C(=O)c4ccccc43)c(F)c2)cn1 | inactive |
